Laboratory results from ChEMBL document CHEMBL2093137, “WHO-TDR NTD Screening”.
Values after ≈ are worked out from the molar mass of the structure shown.

How the values were obtained:
[1] = system: Onchocerca lienalis; assay: WHO-TDR: Onchocerciasis; type: functional; design: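 at 12.5 µM on microfilariae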
Method in brief: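 Values are reported as percent inhibition and as IC50. They come from a whole-organism screen of a 10,000-compound diverse Life Chemicals library against microfilariae of Onchocerca ochengi or Onchocerca lienalis. The screen followed previously published standard procedures, with reference drugs as positive controls.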

[2] = system: Leishmania infantum; assay: WHO-TDR: Leishmaniasis; type: functional, organism-based, Mus musculus; conditions: Macrophage
Method in brief: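 The screened collection came from Life Chemicals: 10,000 diverse compounds selected after filtering for drug-likeness and reactive groups. Each was tested in a whole-organism assay against Leishmania infantum MHOM/MA(BE)/67 amastigotes inside murine peritoneal macrophages, using previously published standard procedures and a reference drug as positive control. Results are IC50 values for antiparasitic potency.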

[3] = system: Trypanosoma cruzi; assay: WHO-TDR: Chagas disease; type: functional, organism-based, Homo sapiens; conditions: MRC5
Method in brief: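 Each IC50 reflects antiparasitic potency against intracellular amastigotes of Trypanosoma cruzi Tulahuen CL2 beta-galactosidase strain. These were cultured in MRC-5SV2 human lung fibroblasts and exposed to a 10,000-compound diverse Life Chemicals library screened according to published standard procedures with a reference drug as positive control.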

[4] = system: Schistosoma mansoni; assay: WHO-TDR: Schistosomiasis; type: functional; design: concentration or dose not given beside the values
Method in brief: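 Values are reported as percent inhibition and IC50. They come from a whole-organism screen of a 10,000-compound diverse Life Chemicals library against larval and/or adult worms of Schistosoma mansoni, Puerto Rican strain. The library had been filtered for drug-likeness and reactive groups.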

[5] = system: Trypanosoma brucei brucei; assay: WHO-TDR: Human African Trypanosomiasis (HAT); type: functional, organism-based; conditions: Squib-427
Method in brief: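 Screening used a 10,000-compound diverse library supplied by Life Chemicals and filtered for drug-likeness and reactive groups. Whole bloodstream-form parasites of Trypanosoma brucei Squib 427 strain were assayed according to previously published standard procedures, with reference drugs as positive controls. The reported measure is IC50, reflecting antiparasitic potency.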

[6] = WHO-TDR: Cytotoxicity; type: toxicity, cell-based; conditions: human, MRC5 cells
[7] = system: Plasmodium falciparum K1; assay: WHO-TDR: Malaria; type: functional, organism-based, Homo sapiens; conditions: Erythrocyte
Method in brief: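 This whole-organism screen covered 10,000 drug-likeness-filtered and reactive-group-filtered compounds from Life Chemicals. The target was the Plasmodium falciparum K1 strain in human red blood cells, and the readout was antiplasmodial IC50.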

## Cn1cc(S(=O)(=O)N2CCN(C(c3ccccc3)c3ccccc3)CC2)c(=O)n(C)c1=O
[1]
  % Inhibition: 0%
[2]
  IC50: 3.65 µg/mL (≈ 8.02 µM)
[3]
  IC50: 0.34 µg/mL (≈ 0.749 µM)
[4]
  % Inhibition: 0%
[5]
  IC50: 2.16 µg/mL (≈ 4.75 µM)
[6]
  IC50: > 11.5 µg/mL
[7]
  IC50: > 11.5 µg/mL

## CN(CC1CCCO1)S(=O)(=O)c1ccc(C(=O)Nc2nc3cc4c(cc3s2)OCCO4)cc1 (stereo not given)
[1]
  % Inhibition: 20%
[2]
  IC50: > 9.82 µg/mL
[3]
  IC50: 5.16 µg/mL (≈ 10.5 µM)
[4]
  % Inhibition: 100%
[5]
  IC50: 3.69 µg/mL (≈ 7.54 µM)
[6]
  IC50: > 9.82 µg/mL
[7]
  IC50: 4.26 µg/mL (≈ 8.71 µM)

## COc1ccccc1N1CCN(C(CNS(=O)(=O)c2cccs2)c2cccnc2)CC1 (stereo not given)
[1]
  % Inhibition: 66.7%
[2]
  IC50: > 13.8 µg/mL
[3]
  IC50: 0.559 µg/mL (≈ 1.22 µM)
[4]
  % Inhibition: 0%
[5]
  IC50: > 13.8 µg/mL
[6]
  IC50: > 13.8 µg/mL
[7]
  IC50: 6.66 µg/mL (≈ 14.5 µM)

## Cc1c(Cl)ccc2sc(NC(=O)c3ccc(N(C)C)cc3)nc12
[1]
  % Inhibition: 50%
[2]
  IC50: > 10.4 µg/mL
[3]
  IC50: > 10.4 µg/mL
[4]
  % Inhibition: 0%
[5]
  IC50: > 10.4 µg/mL
[6]
  IC50: > 10.4 µg/mL
[7]
  IC50: > 10.4 µg/mL

## C#CCn1/c(=N/C(=O)CN2C(=O)c3ccccc3C2=O)sc2c3ccccc3ccc21
[1]
  % Inhibition: 13.3%
[2]
  IC50: 0.413 µg/mL (≈ 0.971 µM)
[3]
  IC50: > 11.4 µg/mL
[4]
  % Inhibition: 0%
[5]
  IC50: > 11.4 µg/mL
[6]
  IC50: > 11.4 µg/mL
[7]
  IC50: > 11.4 µg/mL

## Cc1csc(NC(=O)CSc2nnc(NC(=O)c3ccco3)s2)n1
[1]
  % Inhibition: 0%
[2]
  IC50: 4.74 µg/mL (≈ 12.4 µM)
[3]
  IC50: 5.1 µg/mL (≈ 13.4 µM)
[4]
  % Inhibition: 0%
[5]
  IC50: 4.74 µg/mL (≈ 12.4 µM)
[6]
  IC50: 5.73 µg/mL (≈ 15 µM)
[7]
  IC50: 1.14 µg/mL (≈ 3 µM)

## COc1ccc(Cl)cc1NC(=O)CSc1nnc(NC(=O)Cc2ccc(F)cc2)s1
[1]
  % Inhibition: 0%
[2]
  IC50: 2.73 µg/mL (≈ 5.85 µM)
[3]
  IC50: > 8.44 µg/mL
[4]
  % Inhibition: 100%
[5]
  IC50: > 8.44 µg/mL
[6]
  IC50: > 8.44 µg/mL
[7]
  IC50: > 8.44 µg/mL

## CN(C)CCCN(C(=O)CCSc1ccccc1)c1nc2cc3c(cc2s1)OCO3
[1]
  % Inhibition: 0%
[2]
  IC50: 0.466 µg/mL (≈ 1.05 µM)
[3]
  IC50: 0.416 µg/mL (≈ 0.938 µM)
[4]
  % Inhibition: 0%
[5]
  IC50: 2 µg/mL (≈ 4.51 µM)
[6]
  IC50: 3.54 µg/mL (≈ 7.97 µM)
[7]
  IC50: 3.42 µg/mL (≈ 7.7 µM)

## COC(=O)c1ccc(NC(=O)CSc2nnc(NC(=O)c3cc(Cl)ccc3OC)s2)cc1
[1]
  % Inhibition: 0%
[2]
  IC50: 4.24 µg/mL (≈ 8.61 µM)
[3]
  IC50: 4.49 µg/mL (≈ 9.11 µM)
[4]
  % Inhibition: 16.7%
[5]
  IC50: 0.435 µg/mL (≈ 0.882 µM)
[6]
  IC50: 4.1 µg/mL (≈ 8.31 µM)
[7]
  IC50: 0.324 µg/mL (≈ 0.657 µM)

## CCOC(=O)N1CCc2c(sc(NC(=O)c3ccco3)c2-c2nc3ccccc3s2)C1
[1]
  % Inhibition: 73.3%
[2]
  IC50: 0.43 µg/mL (≈ 0.948 µM)
[3]
  IC50: 0.455 µg/mL (≈ 1 µM)
[4]
  % Inhibition: 58.7%
[5]
  IC50: 0.377 µg/mL (≈ 0.831 µM)
[6]
  IC50: 4.51 µg/mL (≈ 9.95 µM)
[7]
  IC50: 1.36 µg/mL (≈ 3 µM)

## O=C(O)CCCCCN1C(=O)/C(=C\c2ccccc2O)SC1=S
[1]
  % Inhibition: 6.7%
[2]
  IC50: > 10.5 µg/mL
[3]
  IC50: 0.653 µg/mL (≈ 1.86 µM)
[4]
  % Inhibition: 0%
[5]
  IC50: 4.06 µg/mL (≈ 11.5 µM)
[6]
  IC50: > 10.5 µg/mL
[7]
  IC50: > 10.5 µg/mL

## O=C(CSc1ccc2nnc(-c3ccncc3)n2n1)c1ccc(Cl)cc1
[1]
  % Inhibition: 0%
[2]
  IC50: 4.72 µg/mL (≈ 12.4 µM)
[3]
  IC50: 0.425 µg/mL (≈ 1.11 µM)
[4]
  % Inhibition: 0%
[5]
  IC50: 0.35 µg/mL (≈ 0.917 µM)
[6]
  IC50: 4.28 µg/mL (≈ 11.2 µM)
[7]
  IC50: 1.82 µg/mL (≈ 4.75 µM)

## Cc1onc(-c2ccccc2Cl)c1C(=O)Nc1nnc(SCC(=O)Nc2ccc3c(c2)OCO3)s1
[1]
  % Inhibition: 13.3%
[2]
  IC50: 0.791 µg/mL (≈ 1.49 µM)
[3]
  IC50: 3.2 µg/mL (≈ 6.05 µM)
[4]
  % Inhibition: 0%
[5]
  IC50: 0.483 µg/mL (≈ 0.911 µM)
[6]
  IC50: 2.1 µg/mL (≈ 3.96 µM)
[7]
  IC50: 1.16 µg/mL (≈ 2.2 µM)

## CCCS(=O)(=O)Nc1ccc(Nc2nc(C)cc(N(C)C)n2)cc1
[1]
  % Inhibition: 0%
[2]
  IC50: > 10.5 µg/mL
[3]
  IC50: 0.335 µg/mL (≈ 0.959 µM)
[4]
  % Inhibition: 0%
[5]
  IC50: > 10.5 µg/mL
[6]
  IC50: > 10.5 µg/mL
[7]
  IC50: > 10.5 µg/mL

## CN(C)CCCN(C(=O)Cc1ccccc1)c1nc2ccc(F)cc2s1
[1]
  % Inhibition: 0%
[2]
  IC50: 3.96 µg/mL (≈ 10.7 µM)
[3]
  IC50: 4.16 µg/mL (≈ 11.2 µM)
[4]
  % Inhibition: 58.3%
[5]
  IC50: 0.382 µg/mL (≈ 1.03 µM)
[6]
  IC50: 3.81 µg/mL (≈ 10.3 µM)
[7]
  IC50: 0.609 µg/mL (≈ 1.64 µM)

## O=C(Nc1ccc(-c2cn3c(n2)SCC3)cc1)C1CCCC1
[1]
  % Inhibition: 0%
[2]
  IC50: 0.304 µg/mL (≈ 0.97 µM)
[3]
  IC50: > 9.4 µg/mL
[4]
  % Inhibition: 0%
[5]
  IC50: > 9.4 µg/mL
[6]
  IC50: > 9.4 µg/mL
[7]
  IC50: 9.4 µg/mL (≈ 30 µM)

## CCOC(=O)c1c(NC(=O)Cn2c(-n3nc(C)cc3C)nc(CC)cc2=O)sc2c1CCCCC2
[1]
  % Inhibition: 0%
[2]
  IC50: > 14.9 µg/mL
[3]
  IC50: 0.724 µg/mL (≈ 1.45 µM)
[4]
  % Inhibition: 0%
[5]
  IC50: > 14.9 µg/mL
[6]
  IC50: > 14.9 µg/mL
[7]
  IC50: 4.44 µg/mL (≈ 8.93 µM)

## Cc1cccc2sc(N(CCCN(C)C)C(=O)c3ccccc3Br)nc12
[1]
  % Inhibition: 0%
[2]
  IC50: 4.55 µg/mL (≈ 10.5 µM)
[3]
  IC50: 4.76 µg/mL (≈ 11 µM)
[4]
  % Inhibition: 33.3%
[5]
  IC50: 0.45 µg/mL (≈ 1.04 µM)
[6]
  IC50: 3.97 µg/mL (≈ 9.18 µM)
[7]
  IC50: 0.653 µg/mL (≈ 1.51 µM)

## CCN(CC)c1cc(C)nc(Nc2ccc(NS(=O)(=O)c3ccc(C)cc3C)cc2)n1
[1]
  % Inhibition: -1%
[2]
  IC50: 4.27 µg/mL (≈ 9.71 µM)
[3]
  IC50: 0.324 µg/mL (≈ 0.737 µM)
[4]
  % Inhibition: 100%
[5]
  IC50: 0.429 µg/mL (≈ 0.976 µM)
[6]
  IC50: 1.51 µg/mL (≈ 3.43 µM)
[7]
  IC50: 0.357 µg/mL (≈ 0.812 µM)

## CN(C)CCCN(C(=O)CCOc1ccccc1)c1nc2cc3c(cc2s1)OCO3
[1]
  % Inhibition: 0%
[2]
  IC50: 0.451 µg/mL (≈ 1.05 µM)
[3]
  IC50: 0.433 µg/mL (≈ 1.01 µM)
[4]
  % Inhibition: 75%
[5]
  IC50: 4.51 µg/mL (≈ 10.5 µM)
[6]
  IC50: 3.34 µg/mL (≈ 7.81 µM)
[7]
  IC50: 1.72 µg/mL (≈ 4.01 µM)

## CCOC(=O)N1CCc2c(sc(NC(=O)C3COc4ccccc4O3)c2C(N)=O)C1 (stereo not given)
[1]
  % Inhibition: 13.3%
[2]
  IC50: > 12.9 µg/mL
[3]
  IC50: > 12.9 µg/mL
[4]
  % Inhibition: 66%
[5]
  IC50: > 12.9 µg/mL
[6]
  IC50: > 12.9 µg/mL
[7]
  IC50: > 12.9 µg/mL

## CCS(=O)(=O)c1ccc(-c2cccc(NC(=O)c3cc(Cl)ccc3Cl)c2)nn1
[1]
  % Inhibition: 0%
[2]
  IC50: 4.24 µg/mL (≈ 9.71 µM)
[3]
  IC50: > 13.1 µg/mL
[4]
  % Inhibition: 100%
[5]
  IC50: > 13.1 µg/mL
[6]
  IC50: > 13.1 µg/mL
[7]
  IC50: > 13.1 µg/mL

## O=C(CSc1nnc(NC(=O)c2ccccc2C(F)(F)F)s1)Nc1ccc2c(c1)OCO2
[1]
  % Inhibition: 0%
[2]
  IC50: 4.55 µg/mL (≈ 9.44 µM)
[3]
  IC50: 4.76 µg/mL (≈ 9.86 µM)
[4]
  % Inhibition: 0%
[5]
  IC50: 0.45 µg/mL (≈ 0.933 µM)
[6]
  IC50: 3.97 µg/mL (≈ 8.23 µM)
[7]
  IC50: 0.653 µg/mL (≈ 1.35 µM)

## O=C(CSc1nc2ccccc2nc1O)Nc1ccccc1C(=O)c1ccccc1
[1]
  % Inhibition: 26.7%
[2]
  IC50: 1.97 µg/mL (≈ 4.75 µM)
[3]
  IC50: > 12.5 µg/mL
[4]
  % Inhibition: 0%
[5]
  IC50: > 12.5 µg/mL
[6]
  IC50: > 12.5 µg/mL
[7]
  IC50: > 12.5 µg/mL

## CCOC(=O)Cn1/c(=N/C(=O)c2ccccc2Br)sc2cc(S(C)(=O)=O)ccc21
[1]
  % Inhibition: 0%
[2]
  IC50: > 14.9 µg/mL
[3]
  IC50: > 14.9 µg/mL
[4]
  % Inhibition: 100%
[5]
  IC50: > 14.9 µg/mL
[6]
  IC50: > 14.9 µg/mL
[7]
  IC50: > 14.9 µg/mL
